This is one part of a sample in which hits are shown more often than they occur.
KDM4C inh – KDM4C (human) demethylase inhibition | inhibition, % at 12.5 µM | AID 720574 | 0.15% of 96,000 active | Q9H3R0 | GST-KDM4C 2-372, H3K9me3 peptide, LANCE TR-FRET;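 active = mean replicate inhibition above about 25%, with at least 55% of replicates also reaching it, limit read from the data, passing the limit was not always enough; inconclusive = only one of those two conditions met; inactive = neither condition met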
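Material: GST-tagged GASC-1 (JMJD2C) catalytic fragment, aa 2-372. Input: enzyme final amount 10 nM. Medium: HEPES buffer, pH 7.5, plus ascorbate. Reagent: H3K9me3 peptide substrate, Fe(II), 2-oxoglutarate. Doses: single dose. Times: reaction 30 min RT, detection step 1 h RT. Measured by: LANCE TR-FRET. Evaluation: Fall in 671/618 emission ratio as inhibition.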
T cruzi growth-1 – blocks T. cruzi growth in NIH3T3 culture. T. cruzi beta-gal in NIH3T3, GalScreen luminescence, 90 h. inhibition, % at 8.34 µM. 5.9% of 77,000 active. AID 624255;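 active = mean inhibition above about 93%, with at least 55% of replicates each passing it, limit read from the data, passing the limit was not always enough; inconclusive = only one of those two conditions holds; inactive = neither condition holds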
IDH1 R132H inh – IDH1 R132H (human) inhibition; O75874; IDH1 R132H reductase, diaphorase/resazurin fluorescence, 60 min; inhibition, % at 10 µM; 0.18% of 70,000 active; in the data active = inhibition above about 34%; inconclusive = no clear call, values can overlap the other calls; inactive = below about 11%;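 also: 0% = DMSO and 100% = no enzyme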
Target sequence (O75874 whole entry R132H): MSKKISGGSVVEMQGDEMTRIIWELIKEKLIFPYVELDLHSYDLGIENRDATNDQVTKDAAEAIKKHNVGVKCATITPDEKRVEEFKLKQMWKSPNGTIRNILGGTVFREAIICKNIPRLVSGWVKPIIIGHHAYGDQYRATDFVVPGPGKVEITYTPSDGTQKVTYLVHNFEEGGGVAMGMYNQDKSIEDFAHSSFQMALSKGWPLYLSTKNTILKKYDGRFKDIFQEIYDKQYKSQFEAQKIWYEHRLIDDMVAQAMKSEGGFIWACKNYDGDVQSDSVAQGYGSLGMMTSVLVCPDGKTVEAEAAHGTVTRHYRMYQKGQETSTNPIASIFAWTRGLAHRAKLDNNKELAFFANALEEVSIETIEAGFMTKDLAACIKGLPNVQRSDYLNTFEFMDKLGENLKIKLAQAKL
T cruzi growth-2 – Trypanosoma cruzi proliferation inhibition; shares compounds with T cruzi growth-1; inhibition, % at 8.35 µM; 72% of 5,600 active; AID 651739; T. cruzi beta-gal in NIH3T3, GalScreen luminescence, 90 h;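 active = mean replicate inhibition above about 95% and at least 55% of replicates individually reaching it, limit read from the data; inconclusive = only one of the two criteria is met; inactive = neither criterion is met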
T cruzi growth-3 – Trypanosoma cruzi proliferation inhibition; shares compounds with T cruzi growth-1; T. cruzi beta-gal in NIH3T3, GalScreen luminescence, 90 h; inhibition, % at 2.09 µM; 21% of 5,600 active;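 active = mean inhibition above about 95%, with at least 55% of replicates also reaching it, limit read from the data; inconclusive = meets just one of the two conditions; inactive = meets neither condition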;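 also: plate controls were neutral control median for no effect and positive control median for full effect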
NIH3T3 tox – kills mouse NIH/3T3 fibroblasts. shares compounds with T cruzi growth-1. NIH/3T3 viability, CellTiter-Glo ATP luminescence, 90 h. cytotoxicity (signal decrease), % at 8.35 µM. 14% of 5,600 active. AID 651742;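 active = mean signal decrease across replicates above about 35% based on untreated-well scatter, with enough replicates individually passing, limit read from the data; inconclusive = no rule stated though some were filed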;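 also: 0% = median of neutral control wells and 100% = median of positive control wells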
NIH3T3 tox 2 – NIH/3T3 (mouse) viability loss; shares compounds with T cruzi growth-1; inhibition, % at 24.9 µM; 56% of 5,600 active; NIH/3T3 viability, CellTiter-Glo ATP luminescence, 90 h;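 active = mean loss of cell viability signal at or above a set limit, and enough replicates individually reaching it; inconclusive = meets only the mean limit or only the replicate share; inactive = meets neither condition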;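 also: 0% = median of neutral control wells and 100% = median of positive control wells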
Active calls of the source: *; ? = inconclusive; · = not tested or not shown; ! = repeats disagree.

SMILES	KDM4C inh	T cruzi growth-1	IDH1 R132H inh	T cruzi growth-2	T cruzi growth-3	NIH3T3 tox	NIH3T3 tox 2
CCOc1ccc(-n2c(SCC(=O)c3ccc(Br)cc3)nnc2-c2cccnc2)cc1	·	·	0	·	·	·	·
C[C@@H]1CN([C@@H](C)CO)C(=O)CCCn2cc(nn2)CO[C@@H]1CN(C)C(=O)Nc1cccc(C(F)(F)F)c1	1	152*	-1	-26	6	12	-3
Cc1ccc(-c2ccn(-c3ccc(C)c(Cl)c3)c(=S)n2)cc1	·	·	-1	·	·	·	·
Cc1noc(C)c1S(=O)(=O)Nc1ccc2c(c1)C(=O)N([C@H](C)CO)C[C@@H](C)[C@H](CN(C)Cc1ccc(C(F)(F)F)cc1)OCCCC[C@@H](C)O2	-2	106*	·	88	112*	25	105*
COc1ccc(C)cc1NC(=O)CN(c1cc(Cl)c(Cl)cc1Cl)S(C)(=O)=O	·	·	0	·	·	·	·
CC(Oc1ccc(-c2ccccc2)cc1)C(=O)Nc1ccccc1[N+](=O)[O-] (stereo unspecified)	·	·	6	·	·	·	·
CCCNC(=O)N1[C@H](CN(C)C(C)=O)[C@@H](c2ccc(C3=CCCC3)cc2)[C@@H]1CO	3	?	·	-9	-21	-2	2
O=C(O)c1cccc(NS(=O)(=O)c2cccc(C(=O)Nc3ccc(F)cc3)c2)c1	·	·	0	·	·	·	·
O=C(CN1CCOCC1)N1CCCCN2[C@H](CO)[C@H](c3ccc(C#Cc4ccccc4)cc3)[C@H]2C1	0	98*	·	96*	25	11	67*
COC(=O)CCCCCCC(=O)N/N=C/c1ccc(CO)o1	·	·	0	·	·	·	·
O=C(C1CCC1)N1CCCCN2[C@H](C1)[C@H](c1ccc(C#CC3CCCC3)cc1)[C@@H]2CO	·	103*	·	108*	54	27	104*
C[C@@H]1CCCCO[C@@H](CN(C)Cc2ccc3c(c2)OCO3)[C@@H](C)CN([C@H](C)CO)C(=O)c2cc(NC(=O)Nc3cccc4ccccc34)ccc2O1	-2	93	·	·	·	·	·
C[C@H]1CN([C@@H](C)CO)C(=O)c2cc(NC(=O)NC3CCCCC3)ccc2O[C@H]1CN(C)Cc1ccc2c(c1)OCO2	1	?	2	104*	99*	?	41*
CCN(CC)CCNc1ncnc2sc3c(c12)CC(C)(C)OC3	·	·	0	·	·	·	·
C/C=C/c1ccc2c(c1)O[C@H](CN(C)C(=O)c1ccc3c(c1)OCO3)[C@H](C)CN([C@@H](C)CO)S2(=O)=O	-1	77	0	·	·	·	·
CN1c2ccc(-c3ccc(F)cc3)cc2[C@H]2[C@H](CCN2C(=O)Cc2ccccn2)[C@H]1CO	0	5	·	·	·	·	·
C[C@@H]1CN([C@H](C)CO)S(=O)(=O)c2ccc(C#CC(C)(C)O)cc2O[C@H]1CN(C)Cc1ccncc1	-1	?	16	87	84	44*	71*
Cc1cccc(S(=O)(=O)N2CCCCN3[C@H](CO)[C@H](c4ccc(C#C[C@@H](C)O)cc4)[C@@H]3C2)c1	0	63	·	·	·	·	·
CO[C@@H]1CN(C)C(=O)c2cc(NC(=O)Nc3cc(F)ccc3F)ccc2OC[C@H](C)NC[C@@H]1C	0	35	0	·	·	·	·
COc1cccc(-c2ccc([C@@H]3[C@@H](CO)N4CCCCN(CC5CCOCC5)C[C@@H]34)cc2)c1	·	98*	·	99*	39	18	54*
C[C@@H]1CN([C@@H](C)CO)S(=O)(=O)c2ccc(-c3ccncc3)cc2O[C@H]1CN(C)Cc1ccccn1	4	114*	0	105*	103*	33	36*
COC(=O)CCCCCCC(=O)N/N=C/c1ccc(OC)c(OC)c1	·	·	0	·	·	·	·
Cc1noc(C)c1S(=O)(=O)Nc1ccc2c(c1)C(=O)N([C@@H](C)CO)C[C@@H](C)[C@H](CN(C)Cc1ccc(C(F)(F)F)cc1)OCCCC[C@H](C)O2	-1	90	13	·	·	·	·
COc1ccc(-c2ccc3c(c2)O[C@H](CN(C)Cc2cccnc2)[C@@H](C)CN([C@H](C)CO)S3(=O)=O)cc1	-2	·	-2	·	·	·	·
COc1ccc(-c2ccc3c(c2)[C@@H]2[C@@H](CCN2C(=O)c2ccc(F)cc2)[C@@H](CO)N3C)cc1	2	24	·	·	·	·	·
SMILES	KDM4C inh	T cruzi growth-1	IDH1 R132H inh	T cruzi growth-2	T cruzi growth-3	NIH3T3 tox	NIH3T3 tox 2
COc1cccc(-c2ccc3c(c2)O[C@H](CN(C)Cc2cccnc2)[C@@H](C)CN([C@@H](C)CO)S3(=O)=O)c1	1	119*	4	105*	106*	?	60*
C[C@@H]1CN([C@@H](C)CO)S(=O)(=O)c2ccc(C#CC3CCCC3)cc2O[C@@H]1CN(C)C(=O)Nc1cc(F)ccc1F	0	·	0	·	·	·	·
CC1(C)CC(=O)C2=C(C1)c1c(ccc3ncccc13)NC2C1CC=CCC1 (stereo unspecified)	·	·	-2	·	·	·	·
C[C@@H]1CN([C@@H](C)CO)C(=O)c2cc(NC(=O)C3CCCCC3)ccc2O[C@H]1CN(C)Cc1ccc(Cl)c(Cl)c1	3	97	·	·	·	·	·
Cc1ccc(S(=O)(=O)N(C)C[C@H]2Oc3ncc(-c4ccccc4)cc3C(=O)N([C@@H](C)CO)C[C@@H]2C)cc1	-1	60	-1	·	·	·	·
CC(C)NC(=O)N(C)C[C@@H]1Oc2c(NC(=O)Nc3ccc(C(F)(F)F)cc3)cccc2C(=O)N([C@@H](C)CO)C[C@H]1C	10	19	·	·	·	·	·
Cc1cccc(S(=O)(=O)N2C[C@H](O)COC[C@@H]3O[C@@H](CC(=O)Nc4ccc(-c5ccccc5)cc4)CC[C@H]32)c1	-2	111*	·	97*	?	60*	78*
COc1cccc(S(=O)(=O)N2CCCCN3[C@@H](CO)[C@H](c4ccc(-c5cccnc5)cc4)[C@@H]3C2)c1	1	107*	·	100*	43	?	38*
C[C@@H]1CCCCO[C@H](CN(C)C(=O)Nc2ccc(F)cc2)[C@H](C)CN([C@@H](C)CO)C(=O)c2cc(NC(=O)Nc3cccc4ccccc34)ccc2O1	-2	102*	·	110*	81	-20	-5
Cc1cccc(NC(=O)CCC(=O)O)c1	·	·	0	·	·	·	·
COc1ccc(CN(C)C[C@H]2OCCCC[C@@H](C)Oc3ccc(NS(=O)(=O)c4ccc(Cl)cc4)cc3C(=O)N([C@@H](C)CO)C[C@H]2C)cc1	-1	?	0	82	68	38*	106*
